# Laboratory results taken from ChEMBL document CHEMBL4393678, “Novel Tetrahydroquinazolinamines as Selective Histamine 3 Receptor Antagonists for the Treatment of Obesity” (J Med Chem, 2019).
# Activity calls are given as the source filed them. The calls are words filed in the database; no cut-off is given here.
# What was measured:
# [1] = test system: Mus musculus; assay: Anti-obesity activity in high fat diet-induced obese C57BL/6J mouse model assessed as change in body weight at 20 mg/kg, po measured after 6 weeks (reference value: 3.86 +/- 0.99 g); format: functional
# [2] = Apparent clearance in C57BL/6J mouse serum at 20 mg/kg, po by LC-MS/MS analysis; format: ADME, organism-based
# Procedure, shortened: (§1)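 Male C57BL/6J mice (6-8 weeks, 20 ± 5 g) fasted overnight (12-16 h) got a single 20 mg/kg oral dose as 2.5 mg/mL suspension in 1% w/v gum acacia; n=5 per time point. Serum and brain (PBS homogenate 1:6 w/v) sampled up to 24 h. Parent and demethylated metabolite quantified by LC-MS/MS after liquid-liquid extraction (C18, MRM, phenacetin internal standard; linear 0.25-200 ng/mL). Two-compartment open model fit.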
# [3] = target: T1, D(4) dopamine receptor (Homo sapiens) (UniProt P21917); assay: Agonist activity at D4 receptor (unknown origin)
# T1 sequence (whole entry): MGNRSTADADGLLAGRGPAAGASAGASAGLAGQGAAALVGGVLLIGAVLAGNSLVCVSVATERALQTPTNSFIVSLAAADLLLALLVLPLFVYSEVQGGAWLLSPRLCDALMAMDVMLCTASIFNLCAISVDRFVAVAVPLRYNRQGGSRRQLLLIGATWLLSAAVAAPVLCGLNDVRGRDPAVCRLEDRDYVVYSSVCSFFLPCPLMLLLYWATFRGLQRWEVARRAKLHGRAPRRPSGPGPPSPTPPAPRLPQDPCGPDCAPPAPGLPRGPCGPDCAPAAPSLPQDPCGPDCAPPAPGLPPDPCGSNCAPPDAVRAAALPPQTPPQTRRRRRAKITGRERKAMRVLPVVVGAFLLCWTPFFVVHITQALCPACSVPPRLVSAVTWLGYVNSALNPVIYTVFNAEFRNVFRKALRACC
# [4] = target: D(1A) dopamine receptor (Homo sapiens) (UniProt P21728); assay: Antagonist activity at Gs-coupled D1 receptor (unknown origin) expressed in HEK293T cells assessed as reduction in histamine-induced inhibition of forskolin-stimulated cAMP accumulation preincubated for 10 to 15 followed by histamine addition for 10 mins and subsequent forskolin-stimulation by Glo-sensor assay; format: functional, cell-based
# [5] = Toxicity in lean C57BL/6J mouse assessed as change in body fat mass at 10 to 20 mg/kg, po measured after 6 weeks; format: organism-based; settings: in vivo, 1008 h
# [6] = target: Free fatty acid receptor 1 (Homo sapiens) (UniProt O14842); assay: Antagonist activity at GPR40 (unknown origin) expressed in HEK293 cells harboring luc2P/NFAT-RE plasmid at 10 uM after 6 to 8 hrs by luciferase reporter gene assay; format: cell-based
# Procedure, shortened: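 NFAT-RE luciferase assay in HEK293T cells transiently co-transfected with luc2P/NFAT-RE plasmid and receptor plasmid. Cells plated in DMEM and incubated overnight at 37 °C, 5% CO₂. Compounds and reference ligands applied for 6-8 h. Luciferase read after adding Bright-Glo substrate (1 mg/ml final).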
# [7] = test system: Mus musculus; assay: Anti-obesity activity in high fat diet-induced obese C57BL/6J mouse model assessed as change in LDL level at 10 to 20 mg/kg, po measured after 6 weeks; format: functional, organism-based
# Procedure, shortened: (§2)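 At the end of treatment (six weeks HFD, four weeks db/db), mice euthanized with avertin 350 mg/kg. Blood taken by cardiac puncture into 3.8% sodium citrate. Plasma separated at 4000 rpm and stored at -80 °C. TG, TC, HDLc and LDLc measured on a bio-analyzer.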
# [8] = Tmax in C57BL/6J mouse serum assessed as 4-(2-Amino-8-methyl-5,6,7,8-tetrahydroquinazolin-4-yl)phenol level at 20 mg/kg, po by LC-MS/MS analysis; format: ADME, organism-based; settings: in vivo; procedure, shortened: as §1
# [9] = Tmax in C57BL/6J mouse brain at 20 mg/kg, po by LC-MS/MS analysis; format: ADME, organism-based; procedure, shortened: as §1
# [10] = test system: Mus musculus; assay: Anti-obesity activity in high fat diet-induced obese C57BL/6J mouse model assessed as change in body weight at 10 mg/kg, po measured after 6 weeks (reference value: 3.86 +/- 0.99 g); format: functional
# Procedure, shortened: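 Male C57BL/6J mice (6–8 weeks, 22–25 g) on high-fat diet, with a normal-chow group included. Daily chronic oral dosing against vehicle for six weeks. Percent body weight change followed over the treatment days, and net body weight change taken at six weeks. n=5-6 per group. Two-way ANOVA, or one-way ANOVA with Newman-Keuls test.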
# [11] = Tmax in C57BL/6J mouse serum at 20 mg/kg, po by LC-MS/MS analysis; format: ADME, organism-based; procedure, shortened: as §1
# [12] = test system: Mus musculus; assay: Anti-obesity activity in 16 hrs fasted db/db-induced obese C57BL/6J mouse model assessed as reduction in fasting blood glucose level at 20 mg/kg, po measured after 4 weeks; format: functional, organism-based
# [13] = Ratio of AUClast in C57BL/6J mouse brain assessed as 4-(2-Amino-8-methyl-5,6,7,8-tetrahydroquinazolin-4-yl)phenol level to AUClast in C57BL/6J mouse serum assessed as 4-(2-Amino-8-methyl-5,6,7,8-tetrahydroquinazolin-4-yl)phenol level; format: ADME
# Procedure, shortened: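 Male C57BL/6J mice (6–8 weeks) were fasted 12–16 h, then given a single oral dose of 20 mg/kg as a 2.5 mg/mL suspension in 1% gum acacia/water (n=5 per time point). Serum and brain (homogenised 1:6 in PBS) were sampled up to 24 h. Parent and demethylated metabolite were measured by LC-MS/MS (range 0.25–200 ng/mL). AUC ran to the last observation.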
# [14] = AUClast in C57BL/6J mouse serum at 20 mg/kg, po by LC-MS/MS analysis; format: ADME, organism-based; parameters: dose 20 mg/kg, route oral, time 0 - last
# Procedure, shortened: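 Male C57BL/6J mice, 6-8 weeks, 20 ± 5 g, fasted overnight (12-16 h), n = 5 per time point. Single 20 mg/kg oral dose given by feeding needle as a 2.5 mg/mL suspension in 1% w/v gum acacia and water. Serum and brain (homogenized 1:6 w/v in PBS) sampled up to 24 h. Liquid-liquid extraction, then LC-MS/MS in positive MRM mode with phenacetin as internal standard. Linear range 0.25-200 ng/mL. Non-compartmental and compartmental analysis.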
# [15] = test system: Mus musculus; assay: Anti-obesity activity in high fat diet-induced obese C57BL/6J mouse model assessed as change in HDL level at 10 to 20 mg/kg, po measured after 6 weeks; format: functional, organism-based; procedure, shortened: as §2
# [16] = test system: Mus musculus; assay: Anorexic effect in high fat diet-induced obese C57BL/6J mouse model assessed as reduction in cumulative food intake at 20 mg/kg, po pretreated for 30 mins followed by food addition measured after 4 hrs relative to control; format: functional; parameters: scale not given: the % may be the effect or the level left
# Procedure, shortened: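 Mice starved 12 h (8:00 am to 8:00 pm) with water available, then housed singly. Compound given orally in 5% gum acacia in normal saline; vehicle group received the same. Cumulative food intake measured over 4 h of the night phase (9:00 pm to 1:00 am), starting 30 min after dosing. Antagonism arms: imitet 5 mg/kg i.p. 30 min before compound, or α-methyl-DL-histidine 20 mg/kg i.p. 2 h before.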
# [17] = Toxicity in lean C57BL/6J mouse assessed as change in body weight at 20 mg/kg, po measured after 6 weeks; format: organism-based; settings: in vivo, 1008 h
# [18] = Cmax in C57BL/6J mouse brain at 20 mg/kg, po by LC-MS/MS analysis; format: ADME, organism-based; parameters: dose 20 mg/kg, route oral; settings: in vivo; procedure, shortened: as §1
# Sequence of D(1A) dopamine receptor (Homo sapiens) (P21728 whole entry): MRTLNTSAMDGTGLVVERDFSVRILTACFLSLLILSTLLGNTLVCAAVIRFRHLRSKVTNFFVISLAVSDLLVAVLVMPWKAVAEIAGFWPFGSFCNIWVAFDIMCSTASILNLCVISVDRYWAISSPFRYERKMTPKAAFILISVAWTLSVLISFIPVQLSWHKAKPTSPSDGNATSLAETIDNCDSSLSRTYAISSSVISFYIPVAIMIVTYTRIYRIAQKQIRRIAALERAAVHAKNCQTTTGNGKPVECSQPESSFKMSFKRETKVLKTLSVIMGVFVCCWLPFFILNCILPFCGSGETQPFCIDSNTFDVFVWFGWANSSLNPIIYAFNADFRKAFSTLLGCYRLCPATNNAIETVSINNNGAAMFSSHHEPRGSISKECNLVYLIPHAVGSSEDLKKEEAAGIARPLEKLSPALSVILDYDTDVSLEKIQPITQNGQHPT
# Sequence of Free fatty acid receptor 1 (Homo sapiens) (O14842 whole entry): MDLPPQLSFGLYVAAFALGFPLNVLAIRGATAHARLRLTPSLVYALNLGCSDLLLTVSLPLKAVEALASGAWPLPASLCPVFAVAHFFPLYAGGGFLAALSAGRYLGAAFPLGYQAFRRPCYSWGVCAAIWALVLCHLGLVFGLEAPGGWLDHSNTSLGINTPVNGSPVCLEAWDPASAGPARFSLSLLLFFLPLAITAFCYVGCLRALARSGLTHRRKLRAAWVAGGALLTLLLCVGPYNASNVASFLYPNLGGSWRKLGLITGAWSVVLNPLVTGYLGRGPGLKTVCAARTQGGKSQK
compound,measurement,setting,value
COc1ccc(-c2nc(N)nc3c2CCCC3C)cc1 (racemic),Activity,[1],0.8 g
same,CL/F,[2],172 mL/min/kg
same,Activity,[3],inactive
same,inhibition,[4],inactive
same,Activity,[5],Non-Toxic
same,inhibition,[6],inactive
same,Activity,[7],inactive
same,Tmax,[8],15 min
same,Tmax,[9],30 min
same,Activity,[10],2.6 g
same,Tmax,[11],15 min
same,Activity,[12],Active
same,Ratio AUC,[13],6.1%
same,AUC(0-t),[14],1920 ng·h/mL
same,Activity,[15],inactive
same,Activity,[16],28%
same,Activity,[17],Non-Toxic
same,Cmax,[18],323 ng/g
